Data taken from article PMC4624265 (Nuclear medicine and biology, 2015).

Columns and labels:
[1] = target: T1, PSMA (Homo sapiens, UniProt Q04609); assay: PSMA inhibition assay; type: biochemical
[2] = target: T1, PSMA; assay: Reversibility assay; type: biochemical
[3] = system: mice bearing CWR22Rv1 tumor xenografts; assay: Ex vivo biodistribution in CWR22Rv1 tumor-bearing mice; conditions: indicated by insignificant bone uptake
Outline: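 Male athymic NCr-nu/nu mice carried CWR22Rv1 xenografts (about 10^6 cells in 50/50 complete medium/matrigel, right shoulder), used 4–5 weeks after implantation. Under isoflurane, HPLC-purified radiotracer (35–40 μCi in saline) was given by tail vein. For blocking, 250 μg of the PSMA inhibitor in saline was given 1 h before tracer, 4 h group only. Mice were euthanized at 1 h or 4 h, n = 4. Blood was taken by cardiac puncture; organs were weighed and gamma-counted. %ID/g was calculated against standards; two-tailed t-test, p<0.05.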

T1 sequence (Q04609 whole entry): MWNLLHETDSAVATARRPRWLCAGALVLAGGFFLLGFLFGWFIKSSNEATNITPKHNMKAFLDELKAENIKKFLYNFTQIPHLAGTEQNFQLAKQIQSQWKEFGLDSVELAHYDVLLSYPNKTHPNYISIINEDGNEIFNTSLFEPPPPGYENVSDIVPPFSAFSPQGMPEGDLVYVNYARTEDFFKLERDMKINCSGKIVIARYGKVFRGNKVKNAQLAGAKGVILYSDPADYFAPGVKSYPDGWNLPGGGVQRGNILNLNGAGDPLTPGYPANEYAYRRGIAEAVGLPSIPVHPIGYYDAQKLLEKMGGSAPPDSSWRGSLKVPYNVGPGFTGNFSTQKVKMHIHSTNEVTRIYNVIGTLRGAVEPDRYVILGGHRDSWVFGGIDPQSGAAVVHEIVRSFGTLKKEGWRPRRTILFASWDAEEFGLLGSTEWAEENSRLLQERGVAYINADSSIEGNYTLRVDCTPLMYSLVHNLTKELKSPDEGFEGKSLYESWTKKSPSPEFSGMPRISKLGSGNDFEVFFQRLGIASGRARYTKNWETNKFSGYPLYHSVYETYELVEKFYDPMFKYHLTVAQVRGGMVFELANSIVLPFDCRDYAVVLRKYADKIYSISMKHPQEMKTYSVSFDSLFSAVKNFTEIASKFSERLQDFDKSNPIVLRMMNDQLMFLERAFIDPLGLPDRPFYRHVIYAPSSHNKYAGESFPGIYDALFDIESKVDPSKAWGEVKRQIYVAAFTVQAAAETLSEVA

`NCCCCCC(=O)N[C@@H](CCC(=O)N[C@H](CCCOP(=O)(O)NC(CCC(=O)O)C(=O)O)C(=O)O)C(=O)O` (stereo partly drawn) [compound 3, 2-(((S)-((4R)-4-(4-(6-aminohexanamido)-4-carboxybutanamido)-4-carboxybut-oxy) (hydroxy)phosphoryl)amino)pentanedioic acid] was tested, and the IC50 [1] was 19 nM and the “Mode of binding to PSMA” value [2] was “irreversible”.
`O=C(O)CCC(NP(=O)(O)OCCC[C@@H](NC(=O)CC[C@H](NC(=O)CCCCCNC(=O)c1ccc(F)cc1)C(=O)O)C(=O)O)C(=O)O` (stereo partly drawn) [compound 5, 2-(((S)-((4R)-4-carboxy-4-(4-carboxy-4-(6-(4-fluorobenzamido)hexanamido)butanamido)butoxy)(hydroxy)phosphoryl)amino) pentanedioic acid] was tested, and the “Mode of binding to PSMA” value [2] was “irreversible” and the Defluorination in vivo [3] was “no defluorination”.
